SENP1 FRET inh – blocks the human SENP1 SUMO protease catalytic domain | recombinant SENP1 catalytic domain, CyPet-SUMO1-YPet FRET cleavage | inhibition, % at 10 µM | Q9P0U3 | AID 624204 | 0.21% of 360,000 active;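 active = inhibition at least 30% at 10 µM, raw YFP signal under a set limit, fluorescence ratio 0.5 to 1.5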;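 note: 0% = enzyme with DMSO and 100% = no enzyme wells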
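Assay system – human recombinant His6-tagged SENP1 catalytic domain enzyme · Input – SENP1 enzyme, 20 pM final · Buffer or medium – Tris pH 8 buffer plus EDTA, NaCl, BME, BSA, NP40, catalase · Schedule – 50 min reaction at room temperature · Technique – FRET read of cyan and yellow fluorescence · Control set – no-enzyme wells low, DMSO-plus-enzyme wells high control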
HSP90 inh – inhibitors of HSP90 luciferase refolding in rabbit reticulocyte lysate; 0.91% of 290,000 active; inhibition, % at 5.6 µM; luciferase refolding luminescence, 3 h;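 active = inhibition above the screen-wide mean plus 3 SD, computed separately per campaign, cut at about 16% in these data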;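 note: 0% = DMSO wells and 100% = 60 µM geldanamycin wells; inhibitors lower the luminescence because luciferase stays unfolded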
SENP6 block – blocks the human protease SENP6; Q9GZR1; Recombinant SENP6 catalytic domain, aminoluciferin luminescence; inhibition, % at 10 µM; 1.8% of 330,000 active; AID 2599;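 active = inhibition above about 50% at the single tested dose, limit read from the data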;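 note: plate controls were DMSO wells with enzyme for no effect and DMSO wells lacking enzyme for full effect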
SENP7 block – blocks the human protease SENP7. Q9BQF6. recombinant SENP7, Z-RLRGG-aminoluciferin luminescence, 40 min. inhibition, % at 5 µM. 1.5% of 330,000 active;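 active = inhibition above about 50% at the single test dose, limit read from the data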;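 note: plate controls were DMSO with enzyme for no effect and no enzyme buffer wells for full effect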
Target sequence (Q9BQF6 706-1050 limits assumed): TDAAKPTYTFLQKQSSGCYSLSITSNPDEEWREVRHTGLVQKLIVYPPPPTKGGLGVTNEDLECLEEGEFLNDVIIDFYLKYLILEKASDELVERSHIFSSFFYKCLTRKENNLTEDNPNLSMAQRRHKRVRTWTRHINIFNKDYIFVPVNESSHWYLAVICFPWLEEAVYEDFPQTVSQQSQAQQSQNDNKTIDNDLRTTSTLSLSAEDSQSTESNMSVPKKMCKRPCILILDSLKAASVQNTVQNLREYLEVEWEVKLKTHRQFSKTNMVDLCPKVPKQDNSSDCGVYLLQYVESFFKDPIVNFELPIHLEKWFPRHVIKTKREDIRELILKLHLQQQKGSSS
SENP8 block-1 – SENP8 protease inhibition; Q96LD8; purified SENP8, Z-RLRGG-aminoluciferin cleavage, luminescence; inhibition, % at 10 µM; 1.2% of 330,000 active; in the data active = inhibition above about 50%
SENP8 block-2 – SENP8 (human) protease inhibition; Q96LD8; recombinant SENP8, Nedd8 substrate fluorescence; inhibition, % at 20 µM; 0.64% of 360,000 active; AID 602440; in the data active = inhibition mostly above about 40%, no sharp cut-off; inactive = mostly below about 27%
SENP8 conf – human SENP8 inhibition, confirmed | shares compounds with SENP7 block | Recombinant SENP8, Z-RLRGG-aminoluciferin luminescence, 60 min | inhibition, % at 12.5 µM | 40% of 6,200 active | AID 488912;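 active = mean inhibition across replicates above about 50%, limit read from the data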
SENP6 confirm – confirmation of human SENP6 protease inhibitors | shares compounds with SENP7 block | recombinant SENP6, Z-RLRGG-aminoluciferin luminescence | inhibition, % at 12.5 µM | 58% of 6,200 active
SENP7 conf – confirmation of human SENP7 protease inhibitors; shares compounds with SENP7 block; recombinant SENP7, Z-RLRGG-aminoluciferin luminescence, 40 min; inhibition, % at 12.5 µM; 69% of 6,200 active
Casp3 SENP sel – selectivity test for SENP inhibitors: human caspase-3 inhibition; shares compounds with SENP7 block; purified caspase-3, Z-DEVD-aminoluciferin luminescence, 60 min; inhibition, % at 12.5 µM; 60% of 6,200 active;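 active = mean inhibition above about 50%, limit read from the data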;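 note: plate controls were enzyme with DMSO for no effect and wells without caspase-3 for full effect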
Target sequence (P42574 28-227 limits assumed): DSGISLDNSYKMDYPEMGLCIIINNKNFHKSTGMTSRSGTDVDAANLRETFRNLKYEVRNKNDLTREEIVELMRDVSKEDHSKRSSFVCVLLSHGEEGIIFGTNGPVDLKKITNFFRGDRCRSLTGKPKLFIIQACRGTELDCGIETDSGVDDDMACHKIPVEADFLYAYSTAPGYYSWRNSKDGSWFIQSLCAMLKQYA
SENP luc ctr – luminescence interference (SENP counter-screen) | shares compounds with SENP7 block | Pre-incubated SENP8/Z-RLRGG-aminoluciferin, luciferase luminescence interference | inhibition, % at 12.5 µM | 39% of 6,200 active;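 active = mean inhibition above about 50% when retested at one dose, limit read from the data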;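 note: plate controls were DMSO wells with completed reaction for no effect and substrate without enzyme for full effect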
* = called active by the depositor; i = inactive; nt = no result shown. This is a sample that favours compounds with a hit; in the whole collection about 2.9% have one here.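 Rule for the calls, unless noted: active = mean inhibition above about 50% in the one-dose retest (limit read from the data); inactive = the rest.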

SMILES | SENP1 FRET inh | HSP90 inh | SENP6 block | SENP7 block | SENP8 block-1 | SENP8 block-2 | SENP8 conf | SENP6 confirm | SENP7 conf | Casp3 SENP sel | SENP luc ctr
CC(C)(C)c1nn2cnnc2n(/N=C/c2ccc(O)cc2)c1=O | 2 | 1 | -41 | -1 | -17 | 5 | nt | nt | nt | nt | nt
CCCN1CCN(CCCNC(=O)Cn2nc(C)n3c(cc4cc(OC)ccc43)c2=O)CC1 | -4 | -6 | -17 | 3 | -8 | -131 | nt | nt | nt | nt | nt
N/C(=N\OC(=O)COc1ccc(Br)cc1Cl)c1ccccn1 | 3 | 14 | 96* | 97* | 86* | 20 | 89* | 87* | 97* | 82* | 89*
Cc1[nH]nc(N=Cc2c(O)n(C)c(=O)n(C)c2=O)c1-c1ccccc1 | nt | nt | -6 | 0 | -1 | nt | nt | nt | nt | nt | nt
COc1ccc(C(=O)N=c2sc3c(C)ccc(OC)c3n2C)cc1 | 3 | -5 | 98* | 99* | 90* | -405 | -18 | 1 | 15 | 8 | 25
COc1ccccc1-c1nnc(Nc2nc3c(OC)cccc3s2)o1 | -48 | 1 | 34 | 76* | -30 | -316 | -17 | -11 | 32 | 49 | 44
Cc1cc(C)nc(NC(=O)c2ccc3c(c2)OCO3)c1 | nt | 1 | 71* | 80* | 59* | nt | 75* | 74* | 90* | 88* | 76*
O=C1COc2ccc(S(=O)(=O)N3CCN(c4ccccc4F)CC3)cc2N1 | 1 | 9 | 23 | 10 | 5 | 13 | nt | nt | nt | nt | nt
CCOc1cc(/C=N/Nc2ccc(S(=O)(=O)Nc3ccccc3C(=O)O)cc2[N+](=O)[O-])cc(Cl)c1O | -5 | nt | nt | nt | nt | 30 | nt | nt | nt | nt | nt
C=Cc1cnc([N+](=O)[O-])n1C | 2 | nt | nt | nt | nt | 26 | nt | nt | nt | nt | nt
Cc1[nH]n(-c2ccc([N+](=O)[O-])cc2)c(=O)c1C=NCCc1c[nH]c2ccccc12 | 2 | 1 | 39 | 17 | 6 | 20 | nt | nt | nt | nt | nt
O=C(Nc1cccnc1)c1cc(-c2ccc(F)cc2)on1 | 3 | 0 | 64* | 76* | 56* | 16 | 10 | 22 | 39 | 32 | 2
Cc1cccc(C)c1NC(=O)C(c1ccc(C(F)(F)F)cc1)n1c(=O)c(-c2cc3ccccc3[nH]2)nc2ccccc21 (stereo not given) | -17 | nt | nt | nt | nt | -391 | nt | nt | nt | nt | nt
CC1(C(=O)NCc2ccccc2Br)CCN1C(=O)CCc1ccc(Cl)cc1Cl (stereo not given) | -1 | nt | nt | nt | nt | 13 | nt | nt | nt | nt | nt
Cc1ccc(NS(=O)(=O)c2ccc3c(c2)C(=O)c2ccccc2C3=O)c(C)c1 | 0 | 0 | nt | nt | nt | 18 | nt | nt | nt | nt | nt
CCOC(=O)C1=CCN(S(=O)(=O)c2ccccc2F)C1c1ccc(Cl)c(Cl)c1 (stereo not given) | 1 | nt | nt | nt | nt | 4 | nt | nt | nt | nt | nt
CCNc1nc(N)nc(-c2cc(Cl)ccc2O)n1 | -21 | 4 | 83* | 65* | 55* | -297 | 72* | 69* | 90* | 44 | 10
Cc1ccc(-c2nc(N/N=C/c3cccnc3)c3ccccc3n2)cc1 | -4 | 0 | 88* | 90* | 87* | -69 | 45 | 77* | 76* | 84* | 21
CCCC[C@@H]1Cc2[nH][nH]c(=O)c2[C@H](c2ccc3ccccc3c2)O1 | 2 | nt | nt | nt | nt | 14 | nt | nt | nt | nt | nt
CCN1CCN(C(=S)Nc2cc(S(=O)(=O)N(CC)CC)ccc2C)CC1 | -2 | -1 | -2 | -2 | 0 | 6 | nt | nt | nt | nt | nt
N/C(=N\N=C\c1ccc(O)cc1)c1nonc1N | 3 | 0 | 93* | 98* | 95* | 7 | 97* | 98* | 102* | 98* | 96*
Cc1cc([N+](=O)[O-])cc(/C=N\NC(=O)C2COc3ccccc3O2)c1O (stereo not given) | -34 | 2 | 64* | 6 | 22 | 16 | 24 | 12 | 66* | 38 | 30
COc1cccc(COC(=O)c2ccc3c(c2)NC(=O)C(C)S3)c1OC (stereo not given) | -2 | nt | -16 | 3 | 6 | 0 | nt | nt | nt | nt | nt
c1ccc(-c2nccc3ccccc23)cc1 | 1 | nt | -23 | -3 | -9 | 7 | nt | nt | nt | nt | nt
O=C1OCCC1=COCCCCCCOC=C1CCOC1=O | -2 | nt | nt | nt | nt | 0 | nt | nt | nt | nt | nt
SMILES | SENP1 FRET inh | HSP90 inh | SENP6 block | SENP7 block | SENP8 block-1 | SENP8 block-2 | SENP8 conf | SENP6 confirm | SENP7 conf | Casp3 SENP sel | SENP luc ctr
CC1CCN(C2=C(NS(=O)(=O)c3ccc(Br)cc3)C(=O)c3ccccc3C2=O)CC1 | -1 | -2 | 55* | 27 | 29 | 26 | 9 | 14 | -2 | 15 | 0
O=C(Nc1nccs1)c1cc(Cl)nc2ccccc12 | 1 | 5 | -1 | 0 | 0 | 11 | nt | nt | nt | nt | nt
CN1C(=O)/C(=C/c2coc3ccc(O)cc3c2=O)SC1=S | 10 | -2 | 79* | 80* | 56* | 23 | 15 | 20 | 13 | 26 | 4
Brc1ccc(-c2nc(-c3ccncc3)no2)cc1 | 1 | -2 | 7 | 73* | 13 | 22 | -9 | -2 | 19 | 23 | -1
O=C(OCc1nnc(-c2ccccc2)o1)c1ccc([N+](=O)[O-])s1 | 2 | nt | 68* | 31 | 71* | 31 | 72* | 83* | 40 | 10 | -2
CSc1ccc(NC(=O)Nc2cccn(Cc3ccccc3F)c2=O)cc1 | 0 | -1 | 63* | 49 | 44 | -190 | 21 | 9 | 43 | 26 | -2
COc1cccc(NC(=O)c2ccc3snnc3c2)c1 | -1 | 0 | 64* | 58* | 48 | 33 | 56* | 52* | 84* | 75* | 64*
CCn1nccc1C(=O)Nc1ccc(Cl)cn1 | 1 | -4 | 74* | 63* | 35 | 31 | 34 | 37 | 80* | 40 | 64*
Nc1nc(-c2ccc3c(c2)CCCC3)cs1 | -2 | 2 | 79* | 56* | 53* | 17 | 65* | 75* | 91* | 51* | 70*
Nc1ccc(Nc2nc(-c3cccs3)cs2)cc1 | 1 | 2 | -11 | 2 | 37 | 11 | nt | nt | nt | nt | nt
